{"source": "paper PMC7688577", "about": "(FASEB journal : official publication of the Federation of …, 2020)", "key": {"[1]": {"system": "chymotrypsin-like proteasome activity", "assay": "Proteasome activity assay", "assay_type": "cell-based", "conditions": "NIH3T3(RHO^P23H/GFP) and NIH3T3(RHO^WT/GFP) cells, MTX 0.0195 to 10 μM, 24 h", "in_short": "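Cells were seeded at 2500/well in 384-well plates and after 3 h treated for 24 h with test compound at 0.0195–10 μM final. Controls were 0.1% DMSO (100%) and 5 μM MG-132 for 8 h (0%). Proteasome-Glo reagent with Suc-LLVY-Glo substrate was added, shaken 2 min and held 24 min at RT. Luminescence gave chymotrypsin-like activity, normalized to the controls.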"}, "Rho^P23H/+ mice [2]": {"system": "Rho^P23H/+ mice", "assay": "Retinal immunohistochemistry", "assay_type": "in vivo, mouse", "in_short": "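Rho^P23H/+ mice received intravitreal test compound (25 or 100 pmol) in one eye and PBS in the fellow eye. Dosing was either a single injection at PND 15, with eyes enucleated at PND 33, or four weekly injections from PND 15, with enucleation at PND 46. Retinae were processed for rhodopsin immunohistochemistry and ONL nuclear counts. Age-matched Rho^+/+ mice served as normal controls.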"}, "[3]": {"system": "rhodopsin mutants (T4R, P23H, P53R, C110Y, D190N, P267L)", "assay_type": "cell-based, mouse", "conditions": "U2OS cells", "in_short": "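U2OS stable lines expressed WT or mutant mouse rhodopsin fused to Venus. Cells were transfected with pcDNA3.1 Zeo constructs, kept 48 h in DMEM/10% FBS, then selected with 400 μg/mL Zeocin. Stable cells were treated with test compound at 10 μM and immunostained for rhodopsin.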"}, "Rho^P23H/+ mice [4]": {"system": "Rho^P23H/+ mice", "assay": "Immunoblot of LC3 and SQSTM1/p62 in retinae after IVI", "assay_type": "in vivo, mouse", "conditions": "25 pmol IVI at PND 15, 48 h after treatment", "in_short": "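Rho^P23H/+ mice received a 25 pmol/eye intravitreal injection of test compound at PND 15, with PBS in the contralateral eye. Retinae were taken 48 h later, and 30 μg of lysate was immunoblotted for SQSTM1/p62 and LC3 with β-actin as loading control. Blotting used SDS-PAGE, nitrocellulose transfer, 1 h blocking in 5% BSA/PBS-0.05% Tween 20, primary antibody overnight at 4 °C, secondary 1 h at RT, and chemiluminescent detection.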"}, "[5]": {"target": "P23H rhodopsin fused with Renilla luciferase (Mus musculus, UniProt P15409, P23H)", "assay": "Rluc reporter assay in Hek293", "assay_type": "cell-based", "conditions": "HEK293, read-out: Rluc assay Hek293 (RHO^P23H-Rluc) Efficacy"}, "[6]": {"assay": "Estimated vitreous concentration after intravitreal injection, rabbit", "conditions": "1.76 μmol, vitreous cavity about 1.5 mL, ref [70]"}, "P23H rhodopsin [7]": {"target": "T1, P23H rhodopsin (Mus musculus, UniProt P15409, P23H)", "assay": "Image-based", "assay_type": "cell-based"}, "P23H rhodopsin [8]": {"target": "T1, P23H rhodopsin", "assay": "Rhodopsin dot blot of NIH3T3", "assay_type": "cell-based", "conditions": "NIH3T3(RHO^P23H/GFP) cells, 10 μM, 24 h, vs DMSO control", "in_short": "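NIH3T3(RHO^P23H/GFP) cells were seeded at 2.5 × 10⁴/well in 96-well plates, attached 4 h, then given medium with 2× test compound to reach 10 μM final for 24 h. Cells were PBS-washed and lysed in RIPA with protease inhibitors plus 6 s sonication. Of each well's lysate, 90% was dotted on nitrocellulose, air-dried and probed with 0.1 μg/mL HRP-1D4. Densitometry was normalized to DMSO.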"}, "RHO transcripts": {"system": "RHO transcripts", "assay": "qPCR of RHO transcripts in NIH3T3", "assay_type": "cell-based, mouse", "conditions": "10 μM, 24 h", "in_short": "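NIH3T3 cells stably expressing WT or P23H rhodopsin (GFP lines) were seeded in 24-well plates at 2.5×10⁵ cells/well and cultured overnight at 37 °C, 5% CO₂. They were then exposed to test compound in culture medium for 24 h. RNA was precipitated by centrifugation at 12,000×g for 10 min at 4 °C, washed with 75% ethanol, air-dried and dissolved in nuclease-free water before qPCR.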"}, "P23H rhodopsin [9]": {"target": "T1, P23H rhodopsin", "assay": "Rhodopsin immunoblot of NIH3T3", "assay_type": "cell-based", "conditions": "10 μM MTX plus 100 nM BafA1, 24 h", "in_short": "(§1)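 Cells were seeded at 5 × 10⁵/well in 6-well plates for 17 h, then given fresh medium with test compound and inhibitor. Protein was measured by A280. Rhodopsin blots loaded 100 μg (P23H line) or 20 μg (WT line), run on 10% and 16% SDS-PAGE and transferred to nitrocellulose. Membranes were blocked 1 h in 5% BSA/PBS-0.05% Tween 20, probed with primary overnight at 4 °C and secondary 1 h at RT, with chemiluminescent detection.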"}, "WT rhodopsin": {"system": "WT rhodopsin", "assay": "Rhodopsin immunoblot of NIH3T3", "assay_type": "cell-based, mouse", "conditions": "10 μM MTX plus 100 nM BafA1, 24 h", "in_short": "as §1"}, "P23H rhodopsin [10]": {"target": "T1, P23H rhodopsin", "assay": "Non-radioactive pulse-chase assay in NIH3T3", "assay_type": "cell-based", "conditions": "10 μM", "in_short": "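Non-radioactive pulse-chase. Cells (3 × 10⁵/well, 24-well) were grown overnight, starved in Met-free DMEM for 1 h, then pulsed with 50 μM L-AHA for 4 h (50 μM Met as negative control). Chase was 24 h in DMEM with 2 mM Met ± 10 μM test compound. Lysates (200 μg) were clicked with 5 μM BTN-sDIBO for 1 h at 37 °C, immunoprecipitated with 1D4, eluted at pH 2.8, dot-blotted and probed with HRP-streptavidin. Values normalized to DMSO on the same membrane; N=3, unpaired two-tailed t-test.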"}, "Rho^P23H/+ mice [11]": {"system": "Rho^P23H/+ mice", "assay": "Electroretinogram", "assay_type": "in vivo, mouse", "in_short": "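Rho^P23H/+ mice (homozygous knock-in crossed with C57BL/6J). Test compound given by intravitreal injection to one eye, PBS to the other. Dosing was a single 25 or 100 pmol at PND 15 with ERG at PND 32, or four weekly injections (PND 15, 22, 29, 36) with ERG at PND 44. Scotopic ERG used eight flashes. Photopic ERG used six flashes (0.01–30 cd·s/m²) after 5 min adaptation to 10 cd/m², on that background. Age-matched Rho^+/+ controls. Two-way ANOVA.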"}, "[12]": {"conditions": "single IVI 25 pmol at PND 15, IHC at PND 33"}, "[13]": {"conditions": "single IVI 100 pmol at PND 15, ERG at PND 32"}}, "data": [{"smiles": "CN(Cc1cnc2nc(N)nc(N)c2n1)c1ccc(C(=O)N[C@@H](CCC(=O)O)C(=O)O)cc1", "note": "[CL-009, methotrexate]", "values": [{"measurement": "Chymotrypsin-like proteasome activity", "setting": "[1]", "value": "did not affect"}, {"measurement": "Retinal degeneration caused by MTX", "setting": "Rho^P23H/+ mice [2]; 100 pmol IVI, Rho^P23H/+ mice", "value": "did not see obvious retinal degeneration"}, {"measurement": "Nucleus number in the ONL vs PBS group, superior side", "setting": "Rho^P23H/+ mice [2]; four IVIs of 25 pmol, IHC at PND 46", "value": "higher"}, {"measurement": "ONL nucleus number, either side of the retina", "setting": "Rho^P23H/+ mice [2]; [12]", "value": "No change"}, {"measurement": "Total rhodopsin level and rhodopsin in the OS compared to PBS control, superior side", "setting": "Rho^P23H/+ mice [2]; [12]", "value": "significant increase"}, {"measurement": "Rhodopsin immunofluorescence in cells expressing the P23H, C110Y, D190N and P267L mutants", "setting": "[3]", "value": "dose-dependent reductions"}, {"measurement": "LC3-II level in retinae compared to PBS control", "setting": "Rho^P23H/+ mice [4]", "value": "increase"}, {"measurement": "SQSTM1/p62 level in retinae compared to PBS control", "setting": "Rho^P23H/+ mice [4]", "value": "decrease"}, {"measurement": "Emax", "setting": "[5]", "value": 53, "unit": "%"}, {"measurement": "Final concentration in vitreous", "setting": "[6]", "value": "about 1 mM"}, {"measurement": "Mean intensity of P23H rhodopsin immunostaining per cell", "setting": "P23H rhodopsin [7]; MTX alone", "value": "reduced in an MTX dose-dependent manner"}, {"measurement": "Emax", "setting": "P23H rhodopsin [7]; NIH3T3, 24 h, read-out: Image-based assay NIH3T3 (RHO^P23H/GFP) Efficacy", "value": 36, "unit": "%"}, {"measurement": "Rho protein level (Dot blot)", "setting": "P23H rhodopsin [8]", "value": "Down"}, {"measurement": "Rho mRNA level (qPCR)", "setting": "RHO transcripts; NIH3T3(RHO^P23H/GFP) cells, vs DMSO control", "value": "No Change"}, {"measurement": "WT and P23H rhodopsin transcripts in comparison to DMSO control", "setting": "RHO transcripts; both NIH3T3(RHO^P23H/GFP) and NIH3T3(RHO^WT/GFP) cells", "value": "did not affect"}, {"measurement": "MTX induced P23H rhodopsin clearance under co-treatment with BafA1 (immunoblot)", "setting": "P23H rhodopsin [9]", "value": "abolished"}, {"measurement": "WT rhodopsin level under BafA1 and MTX co-treatment (immunoblot)", "setting": "WT rhodopsin", "value": "accumulation"}, {"measurement": "BTN-AHA labeled P23H rhodopsin at 24 h of chase in comparison to DMSO control", "setting": "P23H rhodopsin [10]", "value": "significantly reduced"}, {"measurement": "Multi-flash scotopic and photopic b-waves compared to PBS control group", "setting": "Rho^P23H/+ mice [11]; four weekly IVIs starting at PND 15 (25 pmol per treatment), ERG at PND 44", "value": "significantly increased"}, {"measurement": "Photopic ERG responses vs PBS treated or non-treated eyes", "setting": "Rho^P23H/+ mice [11]; single IVI 25 pmol at PND 15, ERG at PND 32", "value": "higher"}, {"measurement": "Multi-flash scotopic ERG a- and b-waves vs PBS or non-treated eyes", "setting": "Rho^P23H/+ mice [11]; [13]", "value": "no effect"}, {"measurement": "Photopic ERG responses vs PBS treated or non-treated eyes", "setting": "Rho^P23H/+ mice [11]; [13]", "value": "did not show any effects"}, {"measurement": "Ratio of scotopic and photopic b- to a-wave amplitudes", "setting": "Rho^P23H/+ mice [11]; single IVI at PND 15, ERG at PND 32", "value": "not affected"}]}]}
